Key:
T. cruzi amastigotes = assay: T. cruzi amastigote growth; format: cell-based, Trypanosoma cruzi; conditions: relative to compound 1
P450 enzymes = conditions: read-out: inhibition of P450 enzymes; previously reported weak inhibitor; cited from earlier work
[1] = target: rat protein farnesyltransferase (Rattus norvegicus, UniProt Q02293+Q04631); assay: Rat protein farnesyltransferase inhibition assay; format: biochemical; conditions: for fold reduction in potency/affinity for protein farnesyltransferase compared to 1: relative to compound 1
[2] = target: recombinant Tc-L14DM (lanosterol 14α-demethylase) (Trypanosoma cruzi, UniProt Q7Z1V1); assay: Binding to recombinant Tc-L14DM by difference optical spectroscopy
Procedure, shortened: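 Difference optical spectroscopy on recombinant T. cruzi lanosterol 14α-demethylase held at 1.4 μM, with test compound added at 200 nM – 2 uM; binding read from the difference spectra.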

Chain of recombinant Tc-L14DM (lanosterol 14α-demethylase) (Q7Z1V1 whole entry): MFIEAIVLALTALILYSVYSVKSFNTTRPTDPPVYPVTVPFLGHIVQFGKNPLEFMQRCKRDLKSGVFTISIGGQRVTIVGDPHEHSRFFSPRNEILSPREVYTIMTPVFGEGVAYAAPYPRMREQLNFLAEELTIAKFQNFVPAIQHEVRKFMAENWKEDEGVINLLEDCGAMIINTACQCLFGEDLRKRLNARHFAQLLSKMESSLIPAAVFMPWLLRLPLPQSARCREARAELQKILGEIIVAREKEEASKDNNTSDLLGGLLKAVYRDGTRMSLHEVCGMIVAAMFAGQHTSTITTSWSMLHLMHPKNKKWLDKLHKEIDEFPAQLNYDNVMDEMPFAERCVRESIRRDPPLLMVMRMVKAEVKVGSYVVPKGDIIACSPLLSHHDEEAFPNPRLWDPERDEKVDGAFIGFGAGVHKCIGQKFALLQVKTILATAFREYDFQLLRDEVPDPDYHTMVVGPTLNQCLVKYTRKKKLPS

SMILES	IC50 [1]	fold reduction in potency/affinity for protein farnesyltransferase compared to 1 [1]	other results
COC(c1ccc(Cl)cc1)(c1ccc2c(c1)c(-c1cccc(Cl)c1C)cc(=O)n2C)c1cncn1C (stereo not shown) [Compound 2]			fold more potent at killing T. cruzi amastigotes than 1 (T. cruzi amastigotes): about 10 fold
Cn1cncc1[C@@](N)(c1ccc(Cl)cc1)c1ccc2c(c1)c(-c1cccc(Cl)c1)cc(=O)n2C [Compound 1, tipifarnib]			IC50 (P450 enzymes): > 10 µM
CNC(c1ccc(Cl)cc1)(c1ccc2c(c1)c(-c1cccc(Cl)c1C)cc(=O)n2C)c1cncn1C (stereo not shown) [Compound 23, 4-(3-chloro-2-methylphenyl)-6-((4-chlorophenyl)(methylamino)(1-methyl-1H-imidazol-5-yl)methyl)-1-methylquinolin-2(1H)-one]	0.957 µM		
COC(c1ccc(Cl)cc1)(c1ccc2c(c1)c(-c1cc(C)cc(C)c1)cc(=O)n2C)c1cncn1C (stereo not shown) [Compound 17]		~ 600 fold	
COC(c1ccc(Cl)cc1)(c1ccc2c(c1)c(-c1cccc(Cl)c1)cc(=O)n2C)c1cncn1C (stereo not shown) [Compound 3]		100 fold	
CCn1cncc1C(OC)(c1ccc(Cl)cc1)c1ccc2c(c1)c(-c1cccc(Cl)c1)cc(=O)n2C (stereo not shown) [Compound 26]		~ 1,500 fold	
CCn1cncc1C(O)(c1ccc(Cl)cc1)c1ccc2c(c1)c(-c1cccc(Cl)c1)cc(=O)n2C (stereo not shown) [Compound 27]	0.03 µM		
COC(c1ccc(Cl)cc1)(c1ccc2c(c1)c(-c1c(F)cccc1F)cc(=O)n2C)c1cncn1C (stereo not shown) [Compound 16, 4-(2,6-Difluorophenyl)-6-((4-chlorophenyl)(methoxy)(1-methyl-1H-imidazol-5-yl)methyl)-1-methylquinolin-2(1H)-one]			Kd [2]: < 1.4 µM
Cc1c(Cl)cccc1-c1cc(=O)n(C)c2ccc(C(O)(c3ccc(Cl)cc3)c3cncn3C)cc12 (stereo not shown) [Compound 20, 4-(3-Chloro-2-methylphenyl)-6-((4-chlorophenyl)(hydroxy)(1-methyl-1H-imidazol-5-yl)methyl)-1-methylquinolin-2(1H)-one]	0.796 µM		
COC(c1ccc(Cl)cc1)(c1ccc2c(c1)c(-c1ccccc1)cc(=O)n2C)c1cncn1C (stereo not shown) [Compound 10]		~ 500 fold	
